AF4-AF9 inh: inhibitors of human MLL-AF4/AF9 interaction; AID 651704; 350,000 compounds, 0.47% hits; inhibition, % at 10 µM; P42568; AlphaScreen, biotin-AF4 peptide binding to FLAG-AF9;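 active = every replicate reaching a set inhibition limit, whatever the replicate mean, cut at about 25% in these data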;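 also: 0% = plate neutral control median and 100% = total signal loss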
RAD54 branch: RAD54 (human) branch migration inhibition; AID 602329; inhibition, % at 10.4 µM; 360,000 compounds, 0.14% hits; RAD54 Holliday junction branch migration, FAM/BHQ fluorescence;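 active = mean normalized replicate activity at least 40 and at least half of replicates scoring 40 or more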;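 also: 0% = median of neutral control wells and 100% = median of positive control wells; inhibitors cause a drop in the FAM fluorescence signal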
S100A4 MyoIIA: S100A4-myosin IIA interaction inhibition. P26447. S100A4/TAMRA-MyoIIA peptide fluorescence polarization. inhibition, % at 10.7 µM. 360,000 compounds, 0.14% hits. AID 652163;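 active = mean inhibition of at least 70% across replicates, with every replicate also reaching that level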
Target sequence (P26447 whole entry, looked up): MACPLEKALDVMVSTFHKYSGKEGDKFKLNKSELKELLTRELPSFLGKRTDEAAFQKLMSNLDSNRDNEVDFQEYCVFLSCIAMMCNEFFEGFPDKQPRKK
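Material: S100A4 monomer protein / Buffer or medium: 50 mM HEPES pH 7.2, 10 mM CaCl2, 100 mM KCl / Times: 5 min incubation before reading / Benchmarks: neutral control DMSO, positive control TFP / Reagent: labelled myosin peptide probe, 5 nM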
RAD52 inh: RAD52 (human) annealing inhibition; 360,000 compounds, 0.46% hits; inhibition, % at 18.7 µM; recombinant RAD52 DNA annealing, FRET fluorescence; P43351; AID 651710;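 active = every replicate showing at least 50% inhibition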
dFosB act-1: enhances mouse delta FosB homodimer DNA binding; activation, % at 25 µM; purified delta FosB, TAMRA-CDK5 oligo fluorescence polarization; percent of positive-control signal above neutral wells; 340,000 compounds, 0.99% hits; P13346;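 active = mean activation above about 17%, with every replicate also reaching it, limit read from the data, passing the limit was not always enough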
Target sequence (P13346 whole entry, looked up): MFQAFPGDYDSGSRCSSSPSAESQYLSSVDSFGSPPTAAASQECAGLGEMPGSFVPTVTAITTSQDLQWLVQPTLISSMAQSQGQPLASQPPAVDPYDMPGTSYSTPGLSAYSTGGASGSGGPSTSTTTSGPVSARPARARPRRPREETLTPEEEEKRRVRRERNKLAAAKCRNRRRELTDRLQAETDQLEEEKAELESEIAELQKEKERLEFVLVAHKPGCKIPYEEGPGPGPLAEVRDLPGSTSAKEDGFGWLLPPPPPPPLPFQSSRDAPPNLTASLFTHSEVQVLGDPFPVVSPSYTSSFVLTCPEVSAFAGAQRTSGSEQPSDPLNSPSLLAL
dFosB act-2: enhances mouse delta FosB homodimer binding to DNA; shares compounds with dFosB act-1; purified delta FosB, TAMRA-CDK5 oligo fluorescence polarization; normalised: neutral wells 0, positive control 100; activation, % at 24.9 µM; 2,400 tested, under 10 active; AID 588690;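 active = highest replicate activation at or above 34% and every replicate reaching that threshold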;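 also: higher polarization means more probe DNA bound by delta FosB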
An asterisk follows results filed as active; ? = inconclusive; . = no result shown. Most compounds without a hit are left out; they make up all but 1.5% or so of the library.

SMILES | AF4-AF9 inh | RAD54 branch | S100A4 MyoIIA | RAD52 inh | dFosB act-1 | dFosB act-2
O=C(NCC1CCCCC1)[C@H]1[C@H](CO)[C@H]2Cn3c(ccc(-c4cccnc4)c3=O)[C@@H]1N2 | -0.7 | . | 4.8 | -2.8 | . | .
CC(=O)Nc1ccc(NC(=O)CSc2nc(N)c(NC(=O)c3ccccc3F)c(=O)[nH]2)cc1 | -1.6 | -3.7 | ? | -12.2 | 16.9* | -1.5
COc1cc2[nH]c(=O)n(Cc3ccc(C(=O)NCCCN4CCN(C)CC4)cc3)c(=O)c2cc1OC | . | 37.5 | . | . | 32.3* | -1.4
C[C@H](CO)N1C[C@H](C)[C@@H](CN(C)C(=O)CC2CC2)Oc2ncc(C#CC3CC3)cc2C1=O | 1.2 | -3.5 | -0.3 | -2.8 | . | .
OCCCN=c1cc(-c2ccccc2)oc2ccc(Cl)cc12 | . | . | . | . | 10.0 | .
COCC(=O)N1C[C@@H]2[C@H](c3ccccc31)[C@@H](CO)N2Cc1ccccc1F | -17.4 | -12.6 | 0.4 | 15.2 | . | .
COc1ccccc1NC(=O)c1oc2ccccc2c1NC(=O)C1CC1 | 0.9 | 5.0 | -17.6 | -16.5 | 23.7* | -0.1
CC(=O)c1sc(NC(=O)c2ccc(F)cc2)nc1-c1ccccc1 | -3.9 | . | 1.1 | -14.7 | 25.4* | 7.4
NC(=O)c1ccc(NC(=O)CSC2=Nc3ccccc3C3CC=NN23)cc1 (stereo unspecified) | . | -11.6 | . | . | 24.9* | -1.7
O=C(Cc1ccccc1)N1CC(=O)N2[C@H](CO)[C@@H](c3ccc(-c4ccccc4)cc3)[C@@H]2C1 | -1.0 | . | 24.3 | -14.6 | . | .
O=[N+]([O-])c1ccc2c(c1)/C(=N\O)c1ccccc1-2 | -1.0 | 41.5 | -6.4 | -15.0 | 27.1* | 1.6
Cc1ccc2nc(-c3ccc(SCC(=O)Nc4nc(C)cs4)nc3)[nH]c2c1 | . | 0.5 | . | . | 33.0* | 4.7
CCCNC(=O)N1CC2(C1)[C@@H](c1ccccc1)[C@H](CO)N2C(=O)C1CCC1 | -0.1 | . | 17.0 | 4.2 | . | .
O=C(COC(=O)c1cccnc1Nc1ccccc1F)NCc1ccc2c(c1)OCO2 | . | 4.5 | . | . | 55.2* | 3.2
CC(C)NC(=O)N(C)C[C@H]1Oc2cc(C#C[C@H](C)O)ccc2S(=O)(=O)N([C@H](C)CO)C[C@@H]1C | -3.3 | 8.0 | -3.4 | -11.1 | . | .
N/C(=N\c1nc(CSc2nnnn2-c2ccccc2)cc(=O)[nH]1)Nc1ccccc1 | -3.9 | . | -0.9 | -14.3 | . | .
CCOc1cccc(-c2c(C(=O)N/N=C/c3ccc(Br)cc3)nnn2-c2nonc2N)c1 | 0.4 | -20.4 | -7.4 | -4.3 | 28.9* | 4.0
C[C@H](CO)N1C[C@H](C)[C@H](CN(C)S(=O)(=O)c2ccc3c(c2)OCCCO3)OCc2cnnn2CCCC1=O | 4.6 | -2.0 | -2.8 | -16.5 | . | .
O=S(=O)(c1ccc2c(c1)OCO2)N1CCN(c2nnnn2-c2ccccc2)CC1 | . | 3.7 | . | . | 24.6* | 1.3
Clc1cccc(CNc2nc(-c3cccnc3)nc3ccccc23)c1 | -3.2 | 1.1 | -3.7 | -14.5 | 54.8* | 1.6
O=C(Cn1ncn2c(cc3ccccc32)c1=O)NCCCc1ccccc1 | . | 3.5 | . | . | 47.5* | 0.5
C[C@H](CO)N1C[C@H](C)[C@@H](CN(C)CC2CC2)Oc2ccc(NC(=O)c3ccncc3)cc2CC1=O | -2.7 | 2.4 | . | 7.3 | . | .
Cc1ccc(NC(=O)Cn2c(=O)n(CCCCC(=O)NCc3ccco3)c(=O)c3ccccc32)cc1 | . | -4.8 | . | . | 30.6* | 4.0
Cc1ccc(C(=O)NCC(=O)OCC(=O)N(CC(C)C)c2c(N)n(Cc3ccccc3)c(=O)[nH]c2=O)cc1C | 2.7 | 5.0 | -0.7 | -10.4 | -2.8 | .
CCN(CC)CCNC(=O)c1c(O)c2cc(OC)c(OC)cc2[nH]c1=O | . | 11.7 | . | . | 24.0* | 9.9
SMILES | AF4-AF9 inh | RAD54 branch | S100A4 MyoIIA | RAD52 inh | dFosB act-1 | dFosB act-2
Cn1nc(C(=O)Nc2cccc(Cl)c2)cc1C(=O)Nc1cccc(Cl)c1 | -3.3 | 10.3 | 2.2 | -0.2 | 33.2* | 2.4
O=C(Nc1cnccn1)Nc1ccc(Cl)cc1Cl | . | 5.8 | . | . | 33.7* | 6.2
CCOc1ccc(NC(=O)CCC(=O)NNC(=O)Nc2cccc(Cl)c2)cc1 | 0.6 | . | -5.0 | -6.9 | 33.7* | 0.6
Cc1ccc(NS(=O)(=O)c2ccc(C(=O)OCC(=O)Nc3cc(C)on3)cc2)cc1 | -0.9 | 5.8 | -2.9 | -10.5 | -9.5 | .
COc1ccc(/C=C2\SC(=O)N(CC(=O)NNC(=O)c3ccccc3O)C2=O)cc1 | -14.9 | . | -2.3 | -29.6 | 66.5* | 2.5
COc1ccc(CN=C2NC(=O)CC(C(=O)Nc3cc(C)cc(C)c3)S2)cc1 (stereo unspecified) | . | -11.4 | . | . | -2.6 | .

Screens: PubChem BioAssay, Broad Institute
